Source: PubChem BioAssay
AHR act: AHR activators, primary screen, cell-based, luminescence, luciferase reporter, human | 320,000 tested, 2.5% active | AID 2796, 2010 | Aryl hydrocarbon receptor (Homo sapiens), P35869 | AHR-responsive luciferase reporter cells | activation, % at 5 µM; in the data active means activation above about 47%;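 further: 0% = vehicle wells and 100% = reference agonist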
Target sequence (P35869 whole entry, looked up): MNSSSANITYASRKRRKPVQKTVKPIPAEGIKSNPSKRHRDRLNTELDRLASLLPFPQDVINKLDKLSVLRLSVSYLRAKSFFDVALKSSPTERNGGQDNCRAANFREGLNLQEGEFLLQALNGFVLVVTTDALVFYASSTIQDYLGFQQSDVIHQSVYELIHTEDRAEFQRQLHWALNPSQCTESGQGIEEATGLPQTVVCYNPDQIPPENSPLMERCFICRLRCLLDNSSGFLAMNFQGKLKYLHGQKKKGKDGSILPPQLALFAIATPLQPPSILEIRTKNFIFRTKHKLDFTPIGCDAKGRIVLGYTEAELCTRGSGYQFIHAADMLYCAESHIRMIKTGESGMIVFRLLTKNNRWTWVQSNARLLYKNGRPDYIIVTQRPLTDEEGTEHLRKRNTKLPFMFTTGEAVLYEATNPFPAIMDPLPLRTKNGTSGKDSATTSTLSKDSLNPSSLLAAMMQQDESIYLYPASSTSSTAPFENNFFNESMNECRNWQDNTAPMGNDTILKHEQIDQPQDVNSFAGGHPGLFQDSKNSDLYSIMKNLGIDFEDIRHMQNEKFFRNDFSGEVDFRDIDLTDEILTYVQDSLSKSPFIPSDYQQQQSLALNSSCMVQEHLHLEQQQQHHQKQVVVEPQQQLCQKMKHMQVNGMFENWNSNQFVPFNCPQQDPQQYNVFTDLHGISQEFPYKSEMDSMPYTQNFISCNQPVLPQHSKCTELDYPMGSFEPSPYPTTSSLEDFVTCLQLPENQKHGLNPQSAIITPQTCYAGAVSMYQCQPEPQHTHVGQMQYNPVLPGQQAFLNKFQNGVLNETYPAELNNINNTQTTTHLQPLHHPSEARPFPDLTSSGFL
Tb MetRS inh: T. brucei MetRS inhibitors, primary screen, biochemical, luminescence | methionyl-tRNA synthetase (Trypanosoma brucei brucei) | purified T. brucei MetRS, ATP depletion, Kinase-Glo luminescence | inhibition, % at 11.9 µM | 360,000 tested, 0.4% active | AID 624268, 2012;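 active means inhibition above a per-plate cutoff of the control wells' mean inhibition plus 3 SD, cut at about 5.5% in these data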;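 further: 0% = DMSO wells median and 100% = median of wells with control inhibitor compound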
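Test system – parasite MetRS enzyme · Reagent – substrates ATP, L-methionine and bulk Escherichia coli tRNA · Doses – 11.9 µM compound single dose, 0.9% DMSO · Times – 15 min enzyme-compound preincubation, 2 h reaction, 10 min detection, 25 °C · Signal – Kinase-Glo luminescence, ATP depletion format · Controls – DMSO-only wells as low control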
Efflux pump inh: inhibitors of Candida efflux pumps in yeast, primary screen, S. cerevisiae, Nile Red, multiplex; S. cerevisiae Candida pump triplex; 330,000 tested, 0.44% active; inhibition, % at 10 µM; AID 485275, 2010;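 active means plate passing quality check with inhibition over a set limit, or well fluorescence over plate mean plus 4 SD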;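 further: Nile Red retained in pooled yeast measured as flow cytometry median fluorescence; 0% = buffer negative control and 100% = Enniatin B positive control; higher means more Nile Red kept so more efflux inhibition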
H9c2 TAG inh: inhibitors of triacylglycerol accumulation, primary screen, cell-based, uHTS, fluorescence, H9c2; H9c2 cells, Nile Red lipid (TAG) fluorescence; cells loaded with 200 µM oleic acid; inhibition, % at 12.5 µM; 230,000 tested, 0.66% active; AID 651582, 2012;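 active means pattern-corrected inhibition of lipid staining of at least 50% with the nuclear-stain viability signal not falling by more than 50%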;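 further: 0% = DMSO wells and 100% = triacsin C control wells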
SMARCA2 act: SMARCA2 (BRM) function activators, primary screen, cell-based, luminescence, high throughput; AID 652017, 2013; activation, % at 9.1 µM; MG213 cells, MMTV-luciferase reporter, dexamethasone, overnight; 370,000 tested, 1% active; in the data active means activation above about 7.8%;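 further: 0% = vehicle wells and 100% = reference activator wells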
SMARCA2 conf: SMARCA2 (BRM) function activators, confirmation, cell-based, luminescence, triplicate; shares compounds with SMARCA2 act; MG213 cells, MMTV-luciferase with dexamethasone, overnight; MG213 cells expressing E1A, Rb sequestered; DMSO wells 0%, reference activator 100%; activation, % at 9.1 µM; 3,500 tested, 30% active;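 active means activation above its plate's cutoff, the mean activation of tested wells plus 3 SD, cut at about 7.9% in these data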
GAL4-VP16 Luc: GAL4-VP16 luciferase reporter activation, counter-screen for SMARCA2 (BRM) activator project, cell-based, pG5luc, luminescence, high throughput | 3,500 tested, 41% active | activation, % at 9.1 µM | HEK293 GAL4-VP16 pG5luc reporter; scaled: DMSO wells 0%, SAHA wells 100% | shares compounds with SMARCA2 act;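 active means activation above the solvent-only control well mean plus 3 SD, averaged across control plates, cut at about 5.2% in these data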
Numbers without * were called inactive; / = no result given. Most compounds without a hit are left out; they make up all but 4.1% or so of the library.

SMILES | AHR act | Tb MetRS inh | Efflux pump inh | H9c2 TAG inh | SMARCA2 act | SMARCA2 conf | GAL4-VP16 Luc
COc1ccc(CN(CCN2CCOCC2)C(=O)c2cc(Cl)ccc2F)cc1OC | / | / | / | / | -2 | / | /
O=C(Nc1ccc(NC(=O)c2ccco2)nc1)c1cccnc1 | 3 | -1 | 0 | 3 | 8.7* | 9.1* | 12*
N#Cc1cc2c(nc1SCc1ccncc1)CCC2 | 5 | -1 | 0 | / | 12* | 3 | 5
CN(C)C(=O)N1CCN(c2nc(-c3ccccc3)cs2)CC1 | -1 | -2 | 0 | / | 11* | 4 | 5.9*
Cc1cc(Cl)n2ncc(-c3ccccc3)c2n1 | 0 | 0 | 0 | 2 | 1 | / | /
Cc1nc(NC(=O)c2ccccc2)sc1-c1csc(Nc2ccc(F)cc2)n1 | 23 | / | 0 | / | / | / | /
Nc1c(C(=O)N2CCN(CCc3ccccc3)CC2)cnn1-c1ccccc1 | / | / | / | / | -2 | / | /
COc1ccc(C)cc1-n1cnnn1 | -4 | 0 | 0 | -3 | 8.1* | 0 | 2
Nc1[nH]c(C(=O)c2ccc(Br)cc2)c(-c2ccccc2)c1C(=O)NCCc1c[nH]c2ccccc12 | / | / | / | / | -3 | / | /
O=C(Nc1ccc(F)cc1)OCc1cn(Cc2ccc(C(F)(F)F)cc2)nn1 | / | / | / | / | -2 | / | /
C=CCN=Cc1c(C)[nH]n(-c2ccccc2)c1=O | 4 | 0 | 0 | -5 | 8.5* | 1 | 6.2*
O=C(c1ccccc1)C12COc3ccccc3C1ON=C2c1ccccc1 (stereo not drawn) | / | / | / | / | -4 | / | /
O=C(Nc1nc(=O)[nH]s1)c1ccccc1 | 25 | 0 | 0 | / | -2 | / | /
S=c1nc(-c2ccccc2)c(-c2ccccc2)n[nH]1 | 0 | 0 | 0 | / | 1 | / | /
CN(c1ccccc1)S(=O)(=O)c1cccc(NC(=O)CN2CCCc3ccccc32)c1 | 4 | 0 | 0 | -7 | -6 | / | /
Cc1ccc(-n2c(SCC(=O)C(C)(C)C)nnc2-c2cccc(C)c2)cc1 | / | / | / | / | -5 | / | /
O=C(N/N=C/C(Br)=C\c1ccccc1)c1cccs1 | 5 | 1 | 0 | 2 | 18* | 7 | 11*
Cc1nc(C)c2c(=O)cc(-c3ccccc3)[nH]c2n1 | 1 | 0 | 0 | / | 3 | / | /
COc1ccc(-c2nnc(SCC(N)=O)n2N)cc1 | -1 | 0 | 0 | / | -2 | / | /
COc1ccc(-c2nc3ccccc3s2)cc1NC(C)=O | 57* | -1 | 0 | 15 | 9.7* | 7 | 14*
CC(=Nc1ccccc1)C1=C(O)CSC1=O | 6 | 0 | 0 | / | 8.6* | 2 | 4
Brc1ccc(-c2nnc(-c3ccccc3Br)o2)cc1 | 45 | 0 | 0 | / | 8.4* | 6 | 13*
CCOC(=O)CCSc1nc(C)c2cc(OC)ccc2n1 | 2 | 0 | 0 | / | 10* | 9.0* | 11*
COc1cc(OC)cc(C(=O)Oc2c(CN3CCOCC3)cc(Cl)c3cccnc23)c1 | 14 | 0 | 0 | 85 | -2 | / | /
Cc1ccc(/C=C/C2=NN(C)C(=O)CC2)cc1 | -4 | -1 | 0 | -4 | 8.3* | 6 | 6.6*
SMILES | AHR act | Tb MetRS inh | Efflux pump inh | H9c2 TAG inh | SMARCA2 act | SMARCA2 conf | GAL4-VP16 Luc
CCN1CCN(c2ccc(NC(=O)c3cc4ccccc4cc3OC)cc2C)CC1 | 7 | 0 | 0 | 4 | 12* | 8.1* | 13*
CCOc1cccc(C=Nc2cc(C)cc(C)c2O)c1O | 29 | 0 | 0 | / | 12* | 6 | 2
C#CCNC(=O)C[C@H]1C[C@@]2(C(=O)OC)C(=C[C@H](C(C)C)O[C@@H]2C2CC2)N(Cc2cccc3ccccc23)C1=O | / | / | / | / | -2 | / | /
Cc1ccc(CSc2nnc(-c3ccncc3)n2N)cc1 | -1 | 0 | 0 | -2 | 8.8* | -1 | 0
COc1ccc(NC(=O)c2cc([N+](=O)[O-])ccc2NC(=O)CNCc2ccccn2)c(OC)c1 | 38 | 0 | 0 | / | 13* | 4 | 1
COC(=O)c1ccc(/C=C/c2c(-c3ccc(OC)cc3)oc3ccc(N4CCOCC4)cc23)cc1 | 30 | 0 | 0 | 45 | 0 | / | /
N/C(=N\C(=O)OCc1ccccc1)N(CC#CC1=CCCCC1)CC1CC1 | / | / | / | / | -3 | / | /
COc1ccc(-c2cc(C(F)(F)F)nc(-n3cc(Cl)cn3)n2)cc1 | -16 | -1 | 0 | -24 | 8.5* | 2 | 0
O=C(CSc1ccc(-c2ccc(Cl)cc2)nn1)N1CCCc2ccccc21 | 5 | 0 | 0 | / | -4 | / | /
Cc1csc2nc(CSc3nc4ccccc4o3)cn12 | 12 | 0 | 0 | -33 | 8.9* | 6 | 4
CCN(CC)CCn1c2ccccc2c2nc3ccccc3nc21 | 64* | 0 | 0 | / | 34* | 111* | -1
Cc1noc(C(=O)Nc2ccc(F)cc2F)c1Cl | / | -1 | 0 | / | 6 | / | /
CCOC(=O)c1ccc(COc2ccc(C(C)C)cc2)o1 | 0 | 0 | 0 | 6 | 10* | 13* | 14*
CCNC(=S)NNC(=O)CSc1nnc(SCc2cccc3ccccc23)s1 | / | / | / | / | -3 | / | /
S=C(NCCc1ccccc1)NCc1cccc(Cl)c1 | 6 | 0 | 0 | 3 | / | / | /
O=C(O)C1CCCCC1C(=O)Nc1ccc(-c2ccccc2)cc1 (stereo not drawn) | 1 | 0 | 0 | / | 12* | 1 | -1
COC(=O)c1cnn2c3c(c(C)nc12)CCCC3 | 2 | -1 | 0 | / | 11* | 7 | 5
Cc1ccc(C(=O)N/C(=C/c2ccc(-c3ccc([N+](=O)[O-])cc3)o2)C(=O)NCCCN(C)C)cc1 | 1 | 2 | 0 | 13 | 9.5* | 12* | 0
CCCC(=O)O[C@]1(C(=O)COC(C)=O)CC[C@H]2[C@@H]3C[C@H](F)C4=CC(=O)C=C[C@]4(C)[C@@]3(F)[C@@H](O)C[C@@]21C | 7 | 0 | 0 | 32 | 11* | -3 | 2
COc1ccc(S(=O)(=O)Nc2cccc(SC)c2)cc1C(=O)N1CCOCC1 | -2 | 0 | 0 | / | 9.6* | 0 | 0
O=C(CSc1nnc(-c2ccccn2)o1)Nc1ccccc1Cl | 5 | -1 | 0 | / | 8.0* | 13* | 12*
C=CCN1CCc2c(cc(O)c(O)c2Cl)C(c2ccccc2)C1 (stereo not drawn) | 1 | -1 | 0 | -6 | 9.2* | 5 | 1
O=C(c1noc2c1CCc1ccccc1-2)N1CCOCC1 | 0 | -1 | 0 | / | 9.3* | 9.6* | 5
CC(=O)c1cn(CC(=O)NCc2ccc3c(c2)OCO3)c2ccccc12 | 23 | 2 | 0 | -31 | -4 | / | /
